SENP1 inh: blocks the human SENP1 SUMO protease catalytic domain; Q9P0U3; recombinant SENP1 catalytic domain, CyPet-SUMO1-YPet FRET cleavage; inhibition, % at 10 µM; 0.21% of 360,000 active; AID 624204;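 active = inhibition at least 30% at 10 µM, raw YFP signal under a set limit, fluorescence ratio 0.5 to 1.5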
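system = hSENP1 catalytic domain, recombinant | reagent = SFCypet-SUMO1-SFYpet substrate at 25 nM | doses = one dose per compound, 10 µM, 0.5% DMSO | incubation = enzyme reaction for 50 min at room temperature, dark | measured by = FRET, CFP and YFP emission | controls = no-enzyme low, enzyme-DMSO high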
SENP8 block-1: inhibitors of human SENP8 protease. inhibition, % at 10 µM. 1.2% of 330,000 active. AID 2540. purified SENP8, Z-RLRGG-aminoluciferin cleavage, luminescence; in the data active = inhibition above about 50%
Target sequence (Q96LD8 whole entry, looked up): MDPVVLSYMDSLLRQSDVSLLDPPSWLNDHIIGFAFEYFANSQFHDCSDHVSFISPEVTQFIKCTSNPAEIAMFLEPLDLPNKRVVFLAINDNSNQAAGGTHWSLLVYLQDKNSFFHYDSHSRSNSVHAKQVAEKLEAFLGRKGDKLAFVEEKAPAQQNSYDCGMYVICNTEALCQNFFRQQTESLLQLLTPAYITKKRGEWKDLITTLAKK
HSP90 refold inh: inhibitors of HSP90 luciferase refolding in rabbit reticulocyte lysate; luciferase refolding luminescence, 3 h; inhibition, % at 5.6 µM; 0.91% of 290,000 active;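 active = inhibition above the screen-wide mean plus 3 SD, computed separately per campaign, cut at about 16% in these data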;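 also: inhibitors lower the luminescence because luciferase stays unfolded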
SENP8 block-2: inhibitors of human SENP8 protease | Q96LD8 | recombinant SENP8, Nedd8 substrate fluorescence | inhibition, % at 20 µM | 0.64% of 360,000 active; in the data active = inhibition mostly above about 40%, no sharp cut-off; inactive = mostly below about 27%
SENP7 block: blocks the human protease SENP7; Q9BQF6; recombinant SENP7, Z-RLRGG-aminoluciferin luminescence, 40 min; inhibition, % at 5 µM; 1.5% of 330,000 active; AID 434973;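 active = inhibition above about 50% at the single test dose, limit read from the data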
Target sequence (Q9BQF6 706-1050 limits assumed): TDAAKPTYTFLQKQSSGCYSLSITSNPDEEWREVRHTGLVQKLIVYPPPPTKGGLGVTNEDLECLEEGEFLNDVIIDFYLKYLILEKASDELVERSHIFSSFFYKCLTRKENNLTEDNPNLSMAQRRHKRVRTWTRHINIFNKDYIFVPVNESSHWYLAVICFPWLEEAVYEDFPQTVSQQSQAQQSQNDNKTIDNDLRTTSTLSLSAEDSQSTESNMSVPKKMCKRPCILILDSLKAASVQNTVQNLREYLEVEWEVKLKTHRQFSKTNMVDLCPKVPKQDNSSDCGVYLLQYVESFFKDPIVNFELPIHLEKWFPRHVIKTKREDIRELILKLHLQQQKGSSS
SENP6 inh: blocks the human protease SENP6; Q9GZR1; Recombinant SENP6 catalytic domain, aminoluciferin luminescence; 1.8% of 330,000 active; AID 2599; inhibition, % at 10 µM;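 active = inhibition above about 50% at the single tested dose, limit read from the data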
HSP90 inh confirm: HSP90 inhibition, confirmation assay; AID 1846; shares compounds with HSP90 refold inh; inhibition, % at 5.9 µM; rabbit reticulocyte lysate, luciferase refolding luminescence, 3 h; 64% of 2,300 active; in the data active = inhibition above about 18%
luciferase ctr: counter-screen for HSP90 inhibitors: inhibitors of firefly luciferase. shares compounds with HSP90 refold inh. 48% of 2,300 active. purified native firefly luciferase, luminescence. AID 1847. inhibition, % at 5.9 µM;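 active = inhibition above the mean inhibition of all tested sample wells plus 3 SD, cut at about 10% in these data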
Of the large screens only hits and unclear results are named; the others gave an inactive call (follow-up assays come after a bar, where shown). Sampled rows, rich in hits. Any-hit rate of the full collection: about 2.9%.

CCc1ccc(C(=O)Nn2c(C)nc3ccccc3c2=O)cc1	none
COC(=O)c1ccc(Nc2c([N+](=O)[O-])ccc3nonc23)cc1	none
COC(=O)c1ccc(-n2c(C)cc(-c3csc(NC(=O)c4ccc(S(=O)(=O)N(C)C)cc4)n3)c2C)cc1	HSP90 refold inh 25 | HSP90 inh confirm 24 | luciferase ctr inactive
O=C(Cc1coc2cc3c(cc12)CCC3)OCC(=O)N1CCCC1=O	HSP90 refold inh 27 | HSP90 inh confirm inactive | luciferase ctr inactive
COc1cccc(-c2cnc3c(NC(C)=O)cc(-c4ccc(S(C)(=O)=O)cc4)cn23)c1	none (no result: SENP8 block-1, HSP90 refold inh, SENP7 block, SENP6 inh)
CCN(C[C@H]1N[C@@](CC)(C(=O)OC)[C@H]2C(=O)N(Cc3ccccc3)C(=O)[C@@H]12)S(=O)(=O)c1ccc(C(C)(C)C)cc1	none (no result: HSP90 refold inh)
COc1ccc(OC)c(N(CC(=O)N2CCN(Cc3ccccc3)CC2)S(C)(=O)=O)c1	HSP90 refold inh 20 | HSP90 inh confirm inactive | luciferase ctr inactive
Cc1cc(C(=O)Nc2ccc3c(c2)OCO3)no1	none
O=C(CN1C(=O)C(=O)N(Cc2ccco2)C1=O)Nc1ccccc1	none (no result: HSP90 refold inh)
CCOC(=O)c1csc(NC(=O)c2ccc(S(=O)(=O)N(C)C)cc2)n1	HSP90 refold inh 25 | HSP90 inh confirm 37 | luciferase ctr inactive
O=C(Nc1ccc(NC(=O)C2CCCCC2)cn1)c1ccco1	HSP90 refold inh 21.6 | HSP90 inh confirm 54.8 | luciferase ctr 47.5
O=C(O)C1C2C=CC(C2)C1C(=O)Nc1cccc(C(=O)N2CCCCC2)c1 (centres undefined)	HSP90 refold inh 30 | HSP90 inh confirm inactive | luciferase ctr inactive
OCCNC(=S)Nc1cc(Cl)cc(Cl)c1	HSP90 refold inh 18 | HSP90 inh confirm inactive | luciferase ctr inactive
CC1=C(C(=O)N(C(C)C)C(C)C)CC(CC(=O)NCCc2ccccn2)C(=O)N1Cc1ccc(F)cc1 (centres undefined)	none (no result: SENP8 block-1, HSP90 refold inh, SENP7 block, SENP6 inh)
Cc1ccc(C(=O)NCC(=O)OC(C)C(=O)Nc2ccc(N3CCOCC3)cc2)s1 (centres undefined)	HSP90 refold inh 19.6 | HSP90 inh confirm inactive | luciferase ctr inactive
Cc1ccc2cc(CCNC(=O)c3ccc(S(=O)(=O)N4CCCCC4)cc3)c(=O)[nH]c2c1	HSP90 refold inh 35 | HSP90 inh confirm inactive | luciferase ctr inactive
CC(C)c1ccc(OCc2ccc(C(=O)O)o2)cc1	SENP8 block-1 87, HSP90 refold inh 94, SENP7 block 77, SENP6 inh 95 | HSP90 inh confirm 94 | luciferase ctr 80
Cc1ccc(C(=O)/C=C\Nc2ccc(C)c(C)c2)cc1	none
Cc1ccc(OCc2nnnn2-c2ccccc2)cc1	HSP90 refold inh 75 | HSP90 inh confirm inactive | luciferase ctr inactive
Cc1noc(C)c1-c1ccc(C(=O)NCc2cccnc2)c2occc12	none (no result: SENP8 block-1, HSP90 refold inh, SENP7 block, SENP6 inh)
COc1ccc(NC(=O)Nc2nnc(-c3cccs3)s2)cc1	none
CC(=O)c1ccc(N(C)C)cc1	none
Cc1cc(C)cc(Nc2ccc(C(=O)O)cc2N)c1	HSP90 refold inh 23 | HSP90 inh confirm inactive | luciferase ctr inactive
CCOC(=O)NC1Cc2ccccc2C1Sc1ccccn1 (centres undefined)	HSP90 refold inh 43.6 | HSP90 inh confirm inactive | luciferase ctr inactive
COc1ccc(CCNC(=O)c2nnn(-c3ccc4c(c3)OCCO4)c2N)cc1OC	HSP90 refold inh 28.8 | HSP90 inh confirm 64.0 | luciferase ctr 66.1
CCCOc1ccc(/C=N/Nc2ccc(C(=O)O)cc2)c(OCCC)c1	HSP90 refold inh 29.3 (no result: SENP8 block-1, SENP7 block, SENP6 inh) | HSP90 inh confirm 43.7 | luciferase ctr 47.8
CCn1cc(C2=NC(C(C)C)CO2)c2ccccc21 (centres undefined)	none
O=C(Nc1ccc(N2CCOCC2)cc1)c1ccncc1	none
CC1(C)CC(NC(=O)COc2ccccc2Cl)CC(C)(C)N1	HSP90 refold inh 33 | HSP90 inh confirm 37 | luciferase ctr 45
Cc1ccccc1NC(=O)CCC(=O)OCCCC(F)(F)C(F)(F)F	none
Cc1ccc(-c2onc3ccc(C=O)cc23)cc1	HSP90 refold inh 50 | HSP90 inh confirm inactive | luciferase ctr inactive
O=C(Nc1ccc(N2CCOCC2)cc1)c1cnsn1	HSP90 refold inh 71 | HSP90 inh confirm 83 | luciferase ctr 76
CCc1ccc(/C=C2\SC(N3CCCC3)=NC2=O)cc1	HSP90 refold inh 26 | HSP90 inh confirm inactive | luciferase ctr 12
Cn1c(/C(C#N)=C(\O)c2ccc(Cl)s2)nc2ccccc21	none
CCOC(=O)CSc1nc2ccccc2c(=O)n1NC(=O)c1ccccc1	HSP90 refold inh 20.1 | HSP90 inh confirm inactive | luciferase ctr inactive
O=C(c1cc(-c2ccccc2O)on1)N1CCCCCC1	none
c1ccc(NNC2=NCCS2)cc1	HSP90 refold inh 19 | HSP90 inh confirm inactive | luciferase ctr inactive
CCCCOc1ccc(C(=O)NCC(=O)OCCCOC(=O)CNC(=O)c2ccc(OCCCC)cc2)cc1	none (no result: SENP8 block-1, HSP90 refold inh, SENP7 block, SENP6 inh)
O=C1C=C(c2cccc(Cl)c2)C[C@@H](c2ccc3c(c2)OCO3)C1	none (no result: HSP90 refold inh)
CC1(C)CN=C(N(Cc2ccccc2)C(=O)Nc2ccccc2)S1	HSP90 refold inh 19 | HSP90 inh confirm 29 | luciferase ctr 19
CN(c1ccccc1C(=O)Nc1cccc(Br)c1)S(=O)(=O)c1ccccc1	none
O=C1C2CCCN2C(=S)N1c1ccccc1 (centres undefined)	HSP90 refold inh 49.5 | HSP90 inh confirm inactive | luciferase ctr inactive
COCCn1c(C)cc(C2=NNC(=Nc3ccccc3)SC2)c1C	HSP90 refold inh 50.9 | HSP90 inh confirm 38.7 | luciferase ctr 32.9
COC(=O)c1ccc(-c2ccc(/C=N/NC(=O)CC3(C)OCCCO3)o2)cc1	HSP90 refold inh 17 | HSP90 inh confirm 26 | luciferase ctr inactive
C#CCOCCOCCOCCNc1nc(N2CCN(C(=O)[C@H](Cc3cc4ccccc4[nH]3)n3cc([C@@H](N)C(C)CC)nn3)CC2)nc(N2CCN(C(=O)[C@H](Cc3cc4ccccc4[nH]3)n3cc([C@@H](N)Cc4ccc(O)cc4)nn3)CC2)n1 (some centres undefined)	HSP90 refold inh 21 (no result: SENP1 inh, SENP8 block-2) | HSP90 inh confirm 27 | luciferase ctr inactive
O=C(NCCc1ccc(Cl)cc1)c1ccc2c(c1)OCCO2	HSP90 refold inh 18 | HSP90 inh confirm 27 | luciferase ctr 23
CCOC(=O)c1c(C)[nH]c(C2=NNC(=NC3CC3)SC2)c1C	HSP90 refold inh 55 | HSP90 inh confirm 84 | luciferase ctr 75
Nc1nonc1-n1nnc(C(=O)N/N=C/c2ccc(OCc3ccccc3)cc2)c1CNc1ccccc1	none
CC(=O)c1cccc(NC(=O)C2C3C=CC(C3)C2C(=O)O)c1 (centres undefined)	none
Cc1ccc(C2(C)NC(=O)N(CC(=O)Nc3ccc(Cl)c(S(=O)(=O)N4CCCCC4)c3)C2=O)cc1 (centres undefined)	none (no result: HSP90 refold inh)
Cc1ccc(NC(=O)c2ccc3c(c2)OCCO3)cc1	HSP90 refold inh 20 | HSP90 inh confirm 51 | luciferase ctr 45
